Data from ChEMBL document CHEMBL2331536, “Indenoindolone derivatives as topoisomerase II-inhibiting anticancer agents” (Bioorg Med Chem Lett, 2013).
The source made the active and inactive calls. No cut-off for these calls is given here.

What was measured:
[1] = test system: HEK293; assay: Cytotoxicity against HEK293 cells after 48 hrs by MTT assay; type: functional; settings: Homo sapiens, HEK293, 48 h; read-out: LC50 (the source's name)
Procedure, shortened: (§1)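 HEK-293 (ATCC CRL-1573) or normal monkey kidney Vero (ATCC CCL-81) cells were plated, then exposed to a range of compound concentrations for 48 h. MTT was added, and the formazan was dissolved in detergent solution and read at 570 nm. LC50 is the concentration giving 50% cell death. Data are the mean SD of three separate experiments.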

[2] = target: DNA topoisomerase 2-alpha (Homo sapiens) (UniProt P11388); assay: Inhibition of human topoisomerase 2alpha at 100 uM incubated for 30 mins at 37 degC by agarose-gel electrophoresis based ATP-dependent kDNA decatenation assay
Procedure, shortened: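 Commercial topoisomerase drug-screening kit, in vitro ATP-dependent assay. kDNA treated with hTopoIIα plus test agent or 100 µM etoposide, 37 °C, 30 min. Run on 1% agarose gel in TAE buffer; decatenated product quantified.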

[3] = target: T1, DNA topoisomerase 1 (Homo sapiens) (UniProt P11387); assay: Inhibition of human DNA topoisomerase 1 assessed as effect on relaxation of negatively super colied DNA at 100 uM incubated for 30 mins at 37 degC by agarose-gel electrophoresis
T1 sequence (whole entry): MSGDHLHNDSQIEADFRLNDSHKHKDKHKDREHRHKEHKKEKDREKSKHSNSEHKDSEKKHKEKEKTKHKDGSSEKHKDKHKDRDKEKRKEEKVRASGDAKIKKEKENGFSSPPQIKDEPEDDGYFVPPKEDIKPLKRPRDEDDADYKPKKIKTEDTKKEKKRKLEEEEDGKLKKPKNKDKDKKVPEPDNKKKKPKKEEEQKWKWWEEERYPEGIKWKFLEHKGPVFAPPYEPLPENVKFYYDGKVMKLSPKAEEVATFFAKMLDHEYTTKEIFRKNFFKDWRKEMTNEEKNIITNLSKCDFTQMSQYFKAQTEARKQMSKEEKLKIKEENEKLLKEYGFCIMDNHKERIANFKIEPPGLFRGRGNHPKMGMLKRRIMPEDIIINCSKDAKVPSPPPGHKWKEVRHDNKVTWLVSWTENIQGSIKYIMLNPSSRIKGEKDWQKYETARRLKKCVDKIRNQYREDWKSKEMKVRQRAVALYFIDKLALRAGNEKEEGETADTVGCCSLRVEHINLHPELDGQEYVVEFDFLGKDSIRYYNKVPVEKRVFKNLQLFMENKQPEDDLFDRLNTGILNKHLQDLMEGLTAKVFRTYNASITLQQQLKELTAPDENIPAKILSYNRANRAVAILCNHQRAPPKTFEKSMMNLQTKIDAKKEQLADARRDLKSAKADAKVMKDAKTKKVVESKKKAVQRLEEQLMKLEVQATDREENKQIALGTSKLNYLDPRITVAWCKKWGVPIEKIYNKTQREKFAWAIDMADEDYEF
Procedure, shortened: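 Negatively supercoiled DNA treated with human topoisomerase I plus test agent or 100 µM camptothecin, 37 °C, 30 min. Relaxation judged on 1% agarose gel electrophoresis in TAE buffer.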

[4] = test system: Nucleic Acid; assay: Induction of DNA intercalation in negatively Escherichia coli super coiled small circular plasmid DNA assessed as retradation of DNA migration at 100 uM incubated for 20 mins at 37 degC by agarose-gel electrophoresis; type: nucleic-acid assay
Procedure, shortened: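 250 ng negatively supercoiled small circular plasmid DNA (from E. coli) incubated with test agent or ethidium bromide, 37 °C, 20 min. Products resolved on 1% agarose gel in TAE buffer.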

[5] = Cytotoxicity against african green monkey Vero cells after 48 hrs by MTT assay; type: cell-based; settings: chlorocebus sabaeus, read-out: LC50; procedure, shortened: as §1

Chain of DNA topoisomerase 2-alpha (Homo sapiens) (P11388 whole entry): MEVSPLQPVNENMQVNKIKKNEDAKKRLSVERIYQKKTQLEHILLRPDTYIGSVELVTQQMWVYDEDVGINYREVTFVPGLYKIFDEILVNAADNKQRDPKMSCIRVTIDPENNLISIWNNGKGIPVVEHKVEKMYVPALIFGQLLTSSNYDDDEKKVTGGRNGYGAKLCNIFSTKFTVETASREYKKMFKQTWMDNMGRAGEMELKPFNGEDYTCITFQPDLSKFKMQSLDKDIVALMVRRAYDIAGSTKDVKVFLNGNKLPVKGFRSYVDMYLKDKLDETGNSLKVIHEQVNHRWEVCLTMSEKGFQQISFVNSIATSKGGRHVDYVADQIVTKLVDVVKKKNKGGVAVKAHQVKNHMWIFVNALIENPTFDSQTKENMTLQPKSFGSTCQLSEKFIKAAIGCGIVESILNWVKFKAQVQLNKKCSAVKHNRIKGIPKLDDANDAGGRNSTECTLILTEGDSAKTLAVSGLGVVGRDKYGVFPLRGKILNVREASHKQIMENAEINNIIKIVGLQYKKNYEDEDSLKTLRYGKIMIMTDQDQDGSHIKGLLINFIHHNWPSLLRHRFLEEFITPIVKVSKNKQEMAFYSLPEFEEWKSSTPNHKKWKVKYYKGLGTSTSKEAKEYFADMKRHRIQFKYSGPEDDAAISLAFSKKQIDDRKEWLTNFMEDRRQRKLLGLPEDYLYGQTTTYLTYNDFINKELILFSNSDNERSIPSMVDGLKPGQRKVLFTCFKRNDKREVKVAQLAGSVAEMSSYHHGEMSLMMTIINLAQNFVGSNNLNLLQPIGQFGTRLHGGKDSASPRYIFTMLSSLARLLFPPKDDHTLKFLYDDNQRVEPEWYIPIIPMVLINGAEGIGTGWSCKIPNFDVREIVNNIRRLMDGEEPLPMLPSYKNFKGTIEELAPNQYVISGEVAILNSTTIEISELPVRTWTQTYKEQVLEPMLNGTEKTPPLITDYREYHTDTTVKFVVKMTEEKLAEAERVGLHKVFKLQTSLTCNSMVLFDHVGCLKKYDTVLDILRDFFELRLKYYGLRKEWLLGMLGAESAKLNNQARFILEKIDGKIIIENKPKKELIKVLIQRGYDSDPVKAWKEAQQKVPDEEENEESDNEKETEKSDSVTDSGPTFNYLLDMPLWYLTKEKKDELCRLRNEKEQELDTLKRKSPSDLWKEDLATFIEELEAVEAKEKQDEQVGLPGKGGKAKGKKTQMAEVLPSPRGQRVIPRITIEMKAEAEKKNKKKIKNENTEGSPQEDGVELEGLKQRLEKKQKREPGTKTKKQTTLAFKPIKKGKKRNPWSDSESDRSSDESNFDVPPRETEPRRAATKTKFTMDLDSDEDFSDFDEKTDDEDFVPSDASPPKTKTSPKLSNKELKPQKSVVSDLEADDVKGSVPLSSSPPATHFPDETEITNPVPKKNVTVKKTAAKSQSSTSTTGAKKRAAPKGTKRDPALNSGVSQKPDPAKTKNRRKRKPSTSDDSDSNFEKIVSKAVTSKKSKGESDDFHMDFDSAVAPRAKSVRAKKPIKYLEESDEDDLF

Structure (SMILES)	CC50 [1] [µM]	inhibition [2]	inhibition [3]	Activity [4]	CC50 at 48 h [5] [µM]
O=c1[nH]cc(F)c(=O)[nH]1 [FLUOROURACIL]	25				
O/N=C1\c2ccccc2-c2c1c1ccccc1n2Cc1ccccc1		Active			
COc1ccc2c(c1)C(O)c1c-2n(C)c2ccccc12 (centres undefined)	4	Active	inactive	inactive	30
NC(=S)N/N=C1\c2ccccc2-c2[nH]c3ccccc3c21	7	Active	inactive	inactive	50
Cn1c2c(c3ccccc31)/C(=N/NC(=O)Nc1ccccc1)c1ccccc1-2		Active			
COc1ccc(N/N=C2\c3ccccc3-c3c2c2ccccc2n3Cc2ccccc2)cc1		Active			
CN1c2ccccc2C2=C(O)c3ccccc3C21 (centres undefined)		Active			
COc1ccc2c(c1)/C(=N\Nc1ccccc1)c1c-2n(C)c2ccccc12		Active			
COc1cc([C@@H]2c3cc4c(cc3[C@@H](O[C@@H]3O[C@@H]5CO[C@@H](C)O[C@H]5[C@H](O)[C@H]3O)[C@H]3COC(=O)[C@H]23)OCO4)cc(OC)c1O [ETOPOSIDE]	17			inactive	29
COc1ccc(N/N=C2/c3cc(OC)c(OC)c(OC)c3-c3c2c2ccccc2n3C)cc1		Active			
COc1ccc(N/N=C2\c3ccccc3-c3c2c2ccccc2n3C)cc1		Active			
c1ccc(N/N=C2\c3ccccc3-c3[nH]c4ccccc4c32)cc1		Active			
Cc1ccc(N/N=C2\c3ccccc3-c3c2c2ccccc2n3C)cc1		Active			
c1ccc(Cn2c3c(c4ccccc42)/C(=N/Nc2ccccc2)c2ccccc2-3)cc1		Active			
COc1ccc2c(c1)c1c(n2C)-c2ccccc2/C1=N\Nc1ccccc1		Active			
Cn1c2c(c3ccccc31)/C(=N/Nc1ccccc1)c1ccccc1-2		Active			
COc1cc2c(c(OC)c1OC)-c1c(c3ccccc3n1C)C2O (centres undefined)	8	Active	inactive	inactive	40
COc1ccc2c(c1)/C(=N\O)c1c-2n(C)c2ccccc12	5	Active	inactive	inactive	60
COc1ccc(N/N=C2/c3cc(OC)c(OC)cc3-c3c2c2ccccc2n3C)cc1		Active			
O/N=C1\c2ccccc2-c2[nH]c3ccccc3c21	6	Active	inactive	inactive	60
CC[n+]1c(-c2ccccc2)c2cc(N)ccc2c2ccc(N)cc21				Active	
O=C(N/N=C1\c2ccccc2-c2c1c1ccccc1n2Cc1ccccc1)Nc1ccccc1		Active			
